The subject of assay [1] is Staphylococcus aureus. The assay can be described thus: Antibacterial activity against methicillin-, inducible MLS-resistant Staphylococcus aureus PU 32 by broth microdilution method. In general terms: In broth dilution the organism is exposed to a series of concentrations in liquid medium.
The subject of assay [2] is Streptococcus pyogenes. The assay can be described thus: Antibacterial activity against erythromycin-susceptible Streptococcus pyogenes A 3 by broth microdilution method. Format: functional. A digest of the protocol: (§1)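 MIC read by broth microdilution following CLSI (2010) guidance. The clinical isolates were identified by 16S rDNA sequencing and labelled by genotype and phenotype. S. aureus ATCC 29213 and S. pneumoniae ATCC 49619 were the control strains. Azithromycin, clarithromycin and 3-OH-clarithromycin were run as reference compounds.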

The test system of assay [3] is Streptococcus pyogenes. The assay can be described thus: Antibacterial activity against constitutive MLS-resistant Streptococcus pyogenes A 2 by broth microdilution method. The class given is functional. A digest of the protocol: (§2)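 MIC by broth microdilution following CLSI (2010) recommendations, using clinical isolates identified by 16S rDNA sequencing and labelled by genotype and phenotype. S. aureus ATCC 29213 and S. pneumoniae ATCC 49619 were run as control strains, and azithromycin, clarithromycin and 3-OH-clarithromycin were tested as reference agents.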

Assay [4] deals with Staphylococcus haemolyticus. The assay can be described thus: Antibacterial activity against methicillin-resistant, coagulase-negative, constitutive MLS-resistant Staphylococcus haemolyticus PU 19 by broth microdilution method. The class given is functional. In a few lines: as §2
For assay [5], the system named is Streptococcus pneumoniae. The assay can be described thus: Antibacterial activity against penicillin-susceptible, constitutive MLS-resistant Streptococcus pneumoniae PU 27 by broth microdilution method. The class given is functional. In a few lines: as §2
Assay [6] deals with Staphylococcus epidermidis. The assay can be described thus: Antibacterial activity against methicillin-resistant, constitutive MLS-resistant Staphylococcus epidermidis E2 by broth microdilution method. The class given is functional. A digest of the protocol: as §2
The subject of assay [7] is Staphylococcus aureus. The assay can be described thus: Antibacterial activity against methicillin-, constitutive MLS-resistant […] by broth microdilution method. The class given is functional. A digest of the protocol:
as §2

Assay [8] relates to Staphylococcus aureus. The assay can be described thus: Antibacterial activity against erythromycin-susceptible Staphylococcus aureus ATCC 29213 by broth microdilution method. Format: functional. A digest of the protocol:
as §1

For assay [9], the system named is Streptococcus pneumoniae. The assay can be described thus: Antibacterial activity against penicillin-, constitutive MLS-resistant Streptococcus pneumoniae PU 11 by broth microdilution method. Format: functional. A digest of the protocol:
as §2

The subject of assay [10] is Staphylococcus aureus. The assay can be described thus: Antibacterial activity against methicillin-susceptible, inducible MLS-resistant Staphylococcus aureus PU 64 by broth microdilution method. Format: functional. In a few lines: as §2
Assay [11] concerns Streptococcus dysgalactiae. The assay can be described thus: Antibacterial activity against efflux, erythromycin-resistant Streptococcus dysgalactiae A 1 by broth microdilution method. Format: functional. A digest of the protocol: as §2
Assay [12] relates to Staphylococcus epidermidis. The assay can be described thus: Antibacterial activity against methicillin-susceptible, inducible MLS-resistant Staphylococcus epidermidis E1 by broth microdilution method. Format: functional. A digest of the protocol: as §2
Assay [13] concerns Streptococcus pneumoniae. The assay can be described thus: Antibacterial activity against efflux,penicillin-susceptible Streptococcus pneumoniae PU 09 by broth microdilution method. The class given is functional. A digest of the protocol: as §1
For assay [14], the system named is Streptococcus pneumoniae. The assay can be described thus: Antibacterial activity against erythromycin-susceptible Streptococcus pneumoniae ATCC 49619 by broth microdilution method. The class given is functional. In a few lines: as §1
For assay [15], the system named is Staphylococcus hominis. The assay can be described thus: Antibacterial activity against methicillin-resistant, coagulase-negative, inducible MLS-resistant Staphylococcus hominis E3 by broth microdilution method. The class given is functional. In a few lines:
as §2

Molecules are shown by their SMILES. Values after ≈ are worked out from the molar mass of the structure shown.

This passage reports MIC results from ChEMBL document CHEMBL1944546, “Structure-activity relationships of novel alkylides: 3-O-arylalkyl clarithromycin derivatives with improved antibacterial activities” (2012).

By MIC is commonly meant the smallest concentration in the dilution series that meets the test's criterion for growth inhibition.

Take `CC[C@H]1OC(=O)[C@H](C)[C@@H](OCCCc2cccnc2)[C@H](C)[C@@H](O[C@@H]2O[C@H](C)C[C@H](N(C)C)[C@H]2O)[C@](C)(OC)C[C@@H](C)/C(=N\OCc2ccccc2Cl)[C@H](C)[C@H]2OC(=O)O[C@@]21C`: the MIC in assay [1] was over 256 µg/mL; in assay [2], 8 µg/mL (≈ 9.15 µM); in assay [3], 32 µg/mL (≈ 36.6 µM); in [4] it was over 256 µg/mL; in assay [5], 32 µg/mL (≈ 36.6 µM); in assay [6], over 256 µg/mL. Moreover, the MIC in assay [7] was over 256 µg/mL; in assay [8] it was over 256 µg/mL; in assay [9], 64 µg/mL (≈ 73.2 µM); in assay [10] it was over 256 µg/mL; in assay [11], 16 µg/mL (≈ 18.3 µM); in assay [12], over 256 µg/mL. Further, the results for the minimal inhibitory concentration (MIC) in assay [13], in [14] and in assay [15] were 16 µg/mL (≈ 18.3 µM), 8 µg/mL (≈ 9.15 µM) and over 256 µg/mL, respectively.
Regarding `CC[C@H]1OC(=O)[C@H](C)[C@@H](OC/C=C/c2cncnc2)[C@H](C)[C@@H](O[C@@H]2O[C@H](C)C[C@H](N(C)C)[C@H]2O)[C@](C)(OC)C[C@@H](C)/C(=N\O)[C@H](C)[C@@H](O)[C@]1(C)O`, the minimal inhibitory concentration (MIC) was over 256 µg/mL in assay [1]; 8 µg/mL (≈ 11.1 µM) in [2]; over 256 µg/mL in [3]; over 256 µg/mL in assay [4]; 128 µg/mL (≈ 177 µM) in assay [5]; over 256 µg/mL in assay [6]. Further, the MIC in assay [7] is over 256 µg/mL; in assay [8] it was over 256 µg/mL; in [9], over 256 µg/mL; in [10], over 256 µg/mL; in assay [11], 16 µg/mL (≈ 22.1 µM); in assay [12] it was over 256 µg/mL. For the same compound, the results for the minimum inhibitory concentration (MIC) in assay [13], in [14] and in [15] were 32 µg/mL (≈ 44.3 µM), 16 µg/mL (≈ 22.1 µM) and over 256 µg/mL, respectively.
As to `CC[C@H]1OC(=O)[C@H](C)[C@@H](OC/C=C/c2cncnc2)[C@H](C)[C@@H](O[C@@H]2O[C@H](C)C[C@H](N(C)C)[C@H]2O)[C@](C)(OC)C[C@@H](C)C(=O)[C@H](C)[C@@H](O)[C@]1(C)O`, the MIC in [1] was over 256 µg/mL; in assay [2], 8 µg/mL (≈ 11.3 µM); in assay [3], over 256 µg/mL; in assay [4], over 256 µg/mL; in [5], 128 µg/mL (≈ 181 µM); in assay [6] it was over 256 µg/mL. Also, the minimal inhibitory concentration (MIC) in assay [7] is over 256 µg/mL; in assay [8] it was over 256 µg/mL; in assay [9] it was 128 µg/mL (≈ 181 µM); in [10], over 256 µg/mL; in [11] it was 16 µg/mL (≈ 22.6 µM); in assay [12] it was over 256 µg/mL. The figures for the minimum inhibitory concentration (MIC) in [13], in [14] and in [15] were 16 µg/mL (≈ 22.6 µM), 8 µg/mL (≈ 11.3 µM) and over 256 µg/mL, respectively.
As to `CC[C@H]1OC(=O)[C@H](C)[C@@H](OC/C=C/c2cncnc2)[C@H](C)[C@@H](O[C@@H]2O[C@H](C)C[C@H](N(C)C)[C@H]2O)[C@](C)(OC)C[C@@H](C)/C(=N\O)[C@H](C)[C@H]2OC(=O)O[C@@]21C`, the MIC was 8 µg/mL (≈ 10.7 µM) in assay [1]; 0.125 µg/mL (≈ 0.167 µM) in [2]; over 256 µg/mL in [3]; over 256 µg/mL in assay [4]; 32 µg/mL (≈ 42.7 µM) in assay [5]; over 256 µg/mL in assay [6]. Besides, the MIC in assay [7] is over 256 µg/mL; in assay [8], 8 µg/mL (≈ 10.7 µM); in assay [9], over 256 µg/mL; in assay [10], 4 µg/mL (≈ 5.34 µM); in assay [11], 1 µg/mL (≈ 1.34 µM); in assay [12] it was over 256 µg/mL. Moreover, the MIC was 4 µg/mL (≈ 5.34 µM) in assay [13], 0.5 µg/mL (≈ 0.668 µM) in [14] and over 256 µg/mL in [15].
As to `CC[C@H]1OC(=O)[C@H](C)[C@@H](OC/C=C/c2cncnc2)[C@H](C)[C@@H](O[C@@H]2O[C@H](C)C[C@H](N(C)C)[C@H]2O)[C@](C)(OC)C[C@@H](C)/C(=N\OCc2c(C)cc(C)cc2C)[C@H](C)[C@H]2OC(=O)O[C@@]21C`, the MIC in assay [1] was over 256 µg/mL; in assay [2], 32 µg/mL (≈ 36.3 µM); in [3], 32 µg/mL (≈ 36.3 µM); in [4], over 256 µg/mL; in assay [5] it was 64 µg/mL (≈ 72.6 µM); in assay [6] it was over 256 µg/mL. The MIC is over 256 µg/mL in assay [7]; over 256 µg/mL in [8]; 64 µg/mL (≈ 72.6 µM) in [9]; over 256 µg/mL in assay [10]; 32 µg/mL (≈ 36.3 µM) in assay [11]; over 256 µg/mL in [12]. The results for the MIC in [13], in assay [14] and in [15] were 32 µg/mL (≈ 36.3 µM), 16 µg/mL (≈ 18.2 µM) and over 256 µg/mL, respectively.
`CC[C@H]1OC(=O)[C@H](C)[C@@H](OCC#Cc2cncnc2)[C@H](C)[C@@H](O[C@@H]2O[C@H](C)C[C@H](N(C)C)[C@H]2O)[C@](C)(OC)C[C@@H](C)/C(=N\O)[C@H](C)[C@@H](O)[C@]1(C)O`: the minimal inhibitory concentration (MIC) in assay [1], in assay [2], in assay [3], in assay [4], in assay [5] and in assay [6] was over 256 µg/mL throughout. Besides, the MIC in [7], in assay [8], in assay [9], in assay [10], in assay [11] and in assay [12] was over 256 µg/mL each time. The MIC in assay [13], in assay [14] and in assay [15] was over 256 µg/mL throughout.
With `CC[C@H]1OC(=O)[C@H](C)[C@@H](O[C@H]2C[C@@](C)(OC)[C@@H](O)[C@H](C)O2)[C@H](C)[C@@H](O[C@@H]2O[C@H](C)C[C@H](N(C)C)[C@H]2O)[C@](C)(O)C[C@@H](C)CN(C)[C@H](C)[C@@H](O)[C@]1(C)O` [AZITHROMYCIN], the MIC is 8 µg/mL (≈ 10.7 µM) in assay [1]; 0.125 µg/mL (≈ 0.167 µM) in assay [2]; over 256 µg/mL in assay [3]; over 256 µg/mL in assay [4]; 64 µg/mL (≈ 85.4 µM) in [5]; over 256 µg/mL in [6]. Also, the MIC is over 256 µg/mL in [7]; 1 µg/mL (≈ 1.34 µM) in [8]; over 256 µg/mL in assay [9]; 8 µg/mL (≈ 10.7 µM) in assay [10]; 32 µg/mL (≈ 42.7 µM) in assay [11]; over 256 µg/mL in assay [12]. In addition, the results for the minimal inhibitory concentration (MIC) in assay [13], in assay [14] and in [15] were 8 µg/mL (≈ 10.7 µM), 0.25 µg/mL (≈ 0.334 µM) and over 256 µg/mL, respectively.
With `CC[C@H]1OC(=O)[C@H](C)[C@@H](O[C@H]2C[C@@](C)(OC)[C@@H](O)[C@H](C)O2)[C@H](C)[C@@H](O[C@@H]2O[C@H](C)C[C@H](N(C)C)[C@H]2O)[C@](C)(OC)C[C@@H](C)C(=O)[C@H](C)[C@@H](O)[C@]1(C)O` [CLARITHROMYCIN], the MIC in [1] is 1 µg/mL (≈ 1.34 µM); in assay [2] it was 0.032 µg/mL (≈ 0.0428 µM); in [3] it was over 256 µg/mL; in assay [4], over 256 µg/mL; in [5], 1 µg/mL (≈ 1.34 µM); in [6], over 256 µg/mL. For the same compound, the MIC was over 256 µg/mL in [7]; 0.25 µg/mL (≈ 0.334 µM) in assay [8]; over 256 µg/mL in assay [9]; 2 µg/mL (≈ 2.67 µM) in [10]; 8 µg/mL (≈ 10.7 µM) in assay [11]; over 256 µg/mL in assay [12]. Also, the MIC in [13] is 4 µg/mL (≈ 5.35 µM); in assay [14], 0.032 µg/mL (≈ 0.0428 µM); in [15] it was over 256 µg/mL.
